Laboratory results published in ChEMBL document CHEMBL5316280, “Development of N-(1-Adamantyl)benzamides as Novel Anti-Inflammatory Multitarget Agents Acting as Dual Modulators of the Cannabinoid CB2 Receptor and Fatty Acid Amide Hydrolase” (J Med Chem, 2023).
Activity calls are given as the source filed them. The calls are words filed in the database; no cut-off is given here.

Columns and labels:
[1] = biological target: T1, Fatty-acid amide hydrolase 1 (Homo sapiens, UniProt O00519); assay: Inhibition of recombinant human FAAH using AMC-AA as substrate preincubated for 10 mins followed by substrate addition measured after 2 hrs by fluorometric assay
T1 sequence (O00519 whole entry): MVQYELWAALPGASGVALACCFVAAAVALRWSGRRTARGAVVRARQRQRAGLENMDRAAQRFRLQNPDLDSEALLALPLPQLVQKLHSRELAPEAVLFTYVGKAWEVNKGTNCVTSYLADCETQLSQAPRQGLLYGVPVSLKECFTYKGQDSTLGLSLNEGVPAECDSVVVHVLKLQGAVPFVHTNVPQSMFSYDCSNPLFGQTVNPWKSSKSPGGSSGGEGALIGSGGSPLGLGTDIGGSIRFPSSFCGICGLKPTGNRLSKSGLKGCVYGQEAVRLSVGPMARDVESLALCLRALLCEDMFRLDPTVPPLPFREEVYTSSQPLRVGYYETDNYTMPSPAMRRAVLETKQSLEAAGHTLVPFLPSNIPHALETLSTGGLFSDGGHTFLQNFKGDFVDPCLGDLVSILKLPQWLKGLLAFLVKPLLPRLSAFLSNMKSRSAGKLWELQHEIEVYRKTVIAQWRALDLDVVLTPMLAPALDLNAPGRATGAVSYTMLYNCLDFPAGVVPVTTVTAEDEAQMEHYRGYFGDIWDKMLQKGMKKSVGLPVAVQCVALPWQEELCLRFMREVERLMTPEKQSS
Outline: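 Human recombinant FAAH preincubated with inhibitor at various concentrations in Tris-HCl 125 mM, Na₂EDTA 1 mM, pH 9.0, 10 min at room temperature with shaking. AMC-AA substrate then added (1 µM final); fluorescence read every 30 s for 2 h at 37 °C (ex 340/em 450 nm). Percent inhibition from no-inhibitor controls and no-enzyme blanks; IC50 from at least three independent runs in triplicate.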

THP-1 [2] = assay: Antiinflammatory activity in human THP-1 monocytes assessed as increase in IL-4 level incubated for 24 hrs by ELISA based qRT-PCR analysis; type: functional, cell-based
Outline: (§1)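 THP-1 cells were seeded at 1 x 10⁵ cells/ml for 48 h. For macrophages, cells were differentiated with 0.01 µM PMA for 48 h; monocytes received no PMA. Cells were then given 24 h with or without 10 µg/ml LPS, plus ligands alone or with the CB2R inverse agonist JTE907 (10 µM). Cytokines were measured in 5 µL supernatant (from 1 x 10⁴ cells) by ProQuantum immunoassay, read as pg/ml from kit titration curves; n=3.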

Cannabinoid receptor 2 = Cannabinoid receptor 2 (Mus musculus, UniProt P47936); assay: Agonist activity at mouse CB2 receptor transfected in CHO-K1 cells assessed as beta2-arrestin recruitment incubated for 90 mins by luminescence based assay; type: functional, cell-based
Outline: (§2)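 PathHunter eXpress kit using mouse CB2 receptor in CHO-K1 cells. Cells were seeded 48 h before the assay in kit medium. Compounds in cell plating reagent were incubated 90 min at 37 °C, 5% CO2. Working detection solution was then added for 60 min at room temperature to read β-arrestin recruitment.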

[3] = biological target: Cannabinoid receptor 2 (Mus musculus) (UniProt P47936); assay: Agonist activity at mouse CB2 receptor transfected in CHO-K1 cells assessed as beta2-arrestin recruitment incubated for 90 mins by luminescence based assay relative to control; type: functional, cell-based; outline: as §2
THP-1 [4] = assay: Antiinflammatory activity in human THP-1 monocytes assessed as decrease in TNFalpha level incubated for 24 hrs by ELISA based qRT-PCR analysis; type: functional, cell-based; outline: as §1
THP-1 [5] = assay: Antiinflammatory activity in human THP-1 macrophages assessed as decrease in TNFalpha level incubated for 24 hrs by ELISA based qRT-PCR analysis; type: functional, cell-based; outline: as §1
THP-1 [6] = assay: Antiinflammatory activity in human THP-1 monocytes assessed as decrease in IFNgamma level incubated for 24 hrs by ELISA based qRT-PCR analysis; type: functional, cell-based; outline: as §1
THP-1 [7] = assay: Antiinflammatory activity in human THP-1 macrophages assessed as decrease in IFNgamma level incubated for 24 hrs by ELISA based qRT-PCR analysis; type: functional, cell-based; outline: as §1
THP-1 [8] = assay: Antiinflammatory activity in human THP-1 monocytes assessed as decrease in IL-1beta level incubated for 24 hrs by ELISA based qRT-PCR analysis; type: functional, cell-based; outline: as §1
THP-1 [9] = assay: Antiinflammatory activity in human THP-1 macrophages assessed as increase in IL-10 level incubated for 24 hrs by ELISA based qRT-PCR analysis; type: functional, cell-based; outline: as §1
THP-1 [10] = assay: Antiinflammatory activity in human THP-1 macrophages assessed as decrease in TNFalpha level incubated for 24 hrs in presence of […] by ELISA based qRT-PCR analysis; type: functional, cell-based; outline: as §1
THP-1 [11] = assay: Antiinflammatory activity in human THP-1 monocytes assessed as decrease in IL-6 level incubated for 24 hrs in presence of […] by ELISA based qRT-PCR analysis; type: functional, cell-based; outline: as §1
THP-1 [12] = assay: Antiinflammatory activity in human THP-1 macrophages assessed as decrease in IL-6 level incubated for 24 hrs in presence of […] by ELISA based qRT-PCR analysis; type: functional, cell-based; outline: as §1
THP-1 [13] = assay: Antiinflammatory activity in human THP-1 monocytes assessed as increase in IL-4 level incubated for 24 hrs in presence of […] by ELISA based qRT-PCR analysis; type: functional, cell-based; outline: as §1
THP-1 [14] = assay: Antiinflammatory activity in human THP-1 macrophages assessed as increase in IL-4 level incubated for 24 hrs in presence of […] by ELISA based qRT-PCR analysis; type: functional, cell-based; outline: as §1
THP-1 [15] = assay: Antiinflammatory activity in human THP-1 monocytes assessed as increase in IL-10 level incubated for 24 hrs in presence of […] by ELISA based qRT-PCR analysis; type: functional, cell-based; outline: as §1
THP-1 [16] = assay: Antiinflammatory activity in human THP-1 macrophages assessed as increase in IL-10 level incubated for 24 hrs in presence of […] by ELISA based qRT-PCR analysis; type: functional, cell-based; outline: as §1
[17] = Metal chelating activity assessed as Fe2+-compound complex formation incubated for 15 mins by Ferrozine based assay
Outline: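 FeSO₄ (25 µM) in water incubated with or without test compound (100 µM, DMSO) for 15 min at room temperature, 300 µL final. Ferrozine then added (1 mM final), shaken 15 min at room temperature. Absorbance of the ferrozine–Fe(II) magenta complex read at 562 nm; chelation seen as reduced complex formation.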

Cannabinoid receptor 1 [18] = biological target: T2, Cannabinoid receptor 1 (Homo sapiens, UniProt P21554); assay: Agonist activity at human CB1 receptor in CHO cells incubated for 15 mins by plate reader analysis
Cannabinoid receptor 1 [19] = biological target: T2, Cannabinoid receptor 1; assay: Displacement of [3H]CP55940 from recombinant human CB1 receptor expressed in HEK293 cell membrane incubated for 60 mins by beta scintillation counter method

Chain of Cannabinoid receptor 2 (Mus musculus) (P47936 whole entry): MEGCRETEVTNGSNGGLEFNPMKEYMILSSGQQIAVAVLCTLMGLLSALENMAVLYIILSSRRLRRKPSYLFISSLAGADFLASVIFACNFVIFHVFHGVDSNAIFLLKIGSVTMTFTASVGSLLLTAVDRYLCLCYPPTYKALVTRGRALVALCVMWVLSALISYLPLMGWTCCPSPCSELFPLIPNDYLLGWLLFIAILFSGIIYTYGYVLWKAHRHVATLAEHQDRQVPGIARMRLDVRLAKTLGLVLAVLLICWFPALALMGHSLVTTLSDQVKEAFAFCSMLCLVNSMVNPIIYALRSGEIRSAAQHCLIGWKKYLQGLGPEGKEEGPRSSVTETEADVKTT
Chain of Cannabinoid receptor 2 (P47936 whole entry): as above
T2 sequence (P21554 whole entry): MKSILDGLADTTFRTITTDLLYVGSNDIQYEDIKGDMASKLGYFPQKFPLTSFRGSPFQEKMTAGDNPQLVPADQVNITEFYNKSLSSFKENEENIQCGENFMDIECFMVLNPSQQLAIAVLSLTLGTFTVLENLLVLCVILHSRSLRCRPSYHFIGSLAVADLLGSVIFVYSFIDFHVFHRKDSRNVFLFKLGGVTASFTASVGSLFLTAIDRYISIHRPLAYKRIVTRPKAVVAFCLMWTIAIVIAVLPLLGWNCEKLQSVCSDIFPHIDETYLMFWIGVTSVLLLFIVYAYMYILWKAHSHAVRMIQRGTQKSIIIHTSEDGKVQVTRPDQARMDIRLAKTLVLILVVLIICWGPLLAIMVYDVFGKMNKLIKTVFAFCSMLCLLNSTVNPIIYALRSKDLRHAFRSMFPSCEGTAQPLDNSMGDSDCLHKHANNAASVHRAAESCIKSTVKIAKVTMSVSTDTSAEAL

Row | SMILES | IC50 [1] [nM] | Activity (THP-1 [2]) | EC50 (Cannabinoid receptor 2) [nM] | Emax [3] [%] | Activity (THP-1 [4]) | Activity (THP-1 [5]) | Activity (THP-1 [6]) | Activity (THP-1 [7]) | Activity (THP-1 [8]) | Activity (THP-1 [9]) | Activity (THP-1 [10]) | Activity (THP-1 [11]) | Activity (THP-1 [12]) | Activity (THP-1 [13]) | Activity (THP-1 [14]) | Activity (THP-1 [15]) | Activity (THP-1 [16]) | Activity [17] | EC50 (Cannabinoid receptor 1 [18]) [nM] | Ki (Cannabinoid receptor 1 [19]) [nM]
1 | CCCCCOc1ccccc1C(=O)NC12CC3CC(CC(C3)C1)C2 | 6200 | Active | 23.8 | 34.5 | Active | Active | Active | Active | inactive | Active | inactive | inactive | inactive | inactive | inactive | inactive | inactive | Active | 106 | 153
2 | O=C(NC12CC3CC(CC(C3)C1)C2)c1ccccc1OCc1ccccc1 | 4000 | Active | 51.8 | 12.6 | Active | Active | Active | Active | Active | Active | inactive | inactive | inactive | inactive | inactive | inactive | inactive | Active | 489 | 241
3 | O=C(NC12CC3CC(CC(C3)C1)C2)c1ccccc1OCC1CCCCC1 | 3400 | Active | 10.7 | 5.5 | Active | Active | Active | Active | Active | Active | inactive | inactive | inactive | inactive | inactive | inactive | inactive | Active | 253 | 67.6
